# High-throughput results deposited in PubChem by several laboratories.
# VIM-2 inhibitor = blocks Pseudomonas aeruginosa VIM-2 metallo-beta-lactamase; purified VIM-2, nitrocefin hydrolysis, epi-absorbance fluorescence; inhibition, % at 5.6 µM; 290,000 tested, 0.89% active; AID 1527;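 active = inhibition above the mean of all tested compounds plus 3 SD, cutoff set per screening run, cut at about 7.5% in these data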;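 also: red hydrolysis product quenches plate fluorescence so inhibitors raise well fluorescence; 0% = enzyme with DMSO and 100% = DMSO without enzyme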
# IMP-1 inh-1 = inhibitors of Pseudomonas aeruginosa IMP-1 metallo-beta-lactamase; 290,000 tested, 0.45% active; inhibition, % at 5.6 µM; purified IMP-1, nitrocefin hydrolysis, epi-absorbance fluorescence;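 active = inhibition above the mean plus 3 SD of all compounds in the same screening run, cut at about 4.5% in these data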;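 also: 0% = IMP-1 with DMSO and 100% = DMSO wells lacking enzyme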
#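 Material – recombinant IMP-1 enzyme, purified · Amount – IMP-1 0.2 nM before substrate addition · Medium – HEPES buffer pH 7.1 with ZnSO4 and Brij 35 · Timing – 25 °C, 15 min preincubation, 25 min reaction · Measured by – plate fluorescence quenching by hydrolysis product, ex 480/em 530 nm · Read-out – percent enzyme inhibition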
# EBV gp42 block = blocks Epstein-Barr virus glycoprotein 42 binding; Q1HVG2; Fluorescence polarization binding assay, mP read-out; inhibition, % (tested at 21.74 µM); 220,000 tested, 0.42% active; in the data active = inhibition above about 50%
# Target sequence (Q1HVG2 whole entry, looked up): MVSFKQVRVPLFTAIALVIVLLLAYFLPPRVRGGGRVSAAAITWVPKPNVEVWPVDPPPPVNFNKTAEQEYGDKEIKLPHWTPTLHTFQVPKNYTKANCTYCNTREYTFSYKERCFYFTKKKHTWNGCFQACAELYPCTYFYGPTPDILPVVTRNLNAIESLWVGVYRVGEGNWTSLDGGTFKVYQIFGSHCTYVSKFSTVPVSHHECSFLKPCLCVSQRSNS
# Bcl-xL primary = blocks human Bcl-xL binding to Bim BH3 peptide | Q07817 | GST-Bcl-xL / FITC-Bim BH3 peptide fluorescence polarization | inhibition, % at 10.9 µM | 320,000 tested, 0.7% active | AID 2129;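 active = inhibition above the mean of all tested compounds plus 3 SD, cutoff set per campaign, cut at about 30% in these data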;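 also: 0% = DMSO wells and 100% = unlabeled Bim-BH3 peptide competitor; inhibitors lower millipolarization by displacing the labeled peptide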
# GLD-1 TGE inh = GLD-1-TGE RNA interaction inhibition (C. elegans). purified GLD-1 + fluorescein TGE RNA, fluorescence polarization. inhibition, % at 5.96 µM. 320,000 tested, 0.44% active;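 active = percent inhibition above a per-plate cutoff, the plate mean of test compounds plus 3 SD, cut at about 30% in these data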;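 also: 0% = DMSO wells with GLD-1 and probe and 100% = wells lacking GLD-1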
# Target sequence (Q17339 whole entry, looked up): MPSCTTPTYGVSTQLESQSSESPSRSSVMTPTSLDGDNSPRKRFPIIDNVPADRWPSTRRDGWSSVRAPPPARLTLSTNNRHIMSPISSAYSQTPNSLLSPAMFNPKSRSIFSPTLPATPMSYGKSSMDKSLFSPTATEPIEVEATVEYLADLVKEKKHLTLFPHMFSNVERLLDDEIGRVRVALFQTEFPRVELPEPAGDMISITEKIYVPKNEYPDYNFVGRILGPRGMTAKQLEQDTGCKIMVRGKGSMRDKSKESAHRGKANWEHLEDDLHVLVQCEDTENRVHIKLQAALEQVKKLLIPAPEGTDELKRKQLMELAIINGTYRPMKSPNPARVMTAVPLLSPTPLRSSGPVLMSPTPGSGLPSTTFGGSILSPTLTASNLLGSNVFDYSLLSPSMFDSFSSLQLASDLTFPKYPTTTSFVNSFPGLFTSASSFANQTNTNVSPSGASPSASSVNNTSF
# MEX-5 binding = C. elegans MEX-5 TCR-2 RNA binding activity; activity score (negative = inhibition of binding), % at 10 µM; MEX-5/FITC-TCR2 RNA binding, fluorescence polarization; stronger effect = lower value; 300,000 tested, 0.38% active; Q9XUB2;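 active = inhibition past about -25% in most replicates, and total fluorescence under double the plate's negative control median, limit read from the data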;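 also: 0% = DMSO and -100% = 5 µM competing unlabeled TCR2 RNA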
# IMP-1 inh-2 = blocks IMP-1 metallo-beta-lactamase in VIM-2 selectivity screen; shares compounds with VIM-2 inhibitor; 1,300 tested, under 10 active; purified IMP-1, nitrocefin hydrolysis, epi-absorbance fluorescence; inhibition, % at 5.6 µM; AID 1856; call rule not given here;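 also: 0% = enzyme with vehicle and 100% = vehicle without enzyme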
# VIM-2 FRET ctr = VIM-2 FRET inhibition, artifact counter-screen; shares compounds with VIM-2 inhibitor; purified VIM-2, CCF2 FRET substrate hydrolysis; inhibition, % at 5.6 µM; AID 1857; 1,300 tested, 23% active;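 active = inhibition above the mean of all tested compounds plus 3 SD, cut at about 19% in these data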;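 also: 0% = VIM-2 plus DMSO and 100% = no enzyme wells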
# TEM-1 inh = TEM-1 inhibition, counter-screen for VIM-2 inhibitors. shares compounds with VIM-2 inhibitor. Purified TEM-1, nitrocefin hydrolysis, epi-absorbance fluorescence. inhibition, % at 5.6 µM. 1,300 tested, 3% active. AID 1866;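 active = inhibition above that campaign's mean inhibition plus 3 SD, cut at about 0.46% in these data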;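 also: 0% = TEM-1 with DMSO and 100% = TEM-1 with 100 µM potassium clavulanate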
# VIM-2 confirm 2 = confirmation of P. aeruginosa VIM-2 metallo-beta-lactamase inhibitors | AID 2187 | 1,300 tested, 96% active | purified VIM-2, nitrocefin hydrolysis, epi-absorbance | inhibition, % at 5.6 µM | shares compounds with VIM-2 inhibitor;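 active = inhibition of the VIM-2 beta-lactamase enzyme above about 11% from the earlier first-round screen, limit read from the data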;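 also: 0% = VIM-2 with DMSO and 100% = buffer wells without enzyme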
# Numbers without * were called inactive; / = no result shown. A selection: hits, their analogues and other compounds. The true share with any hit is near 2.2%.
SMILES,VIM-2 inhibitor,IMP-1 inh-1,EBV gp42 block,Bcl-xL primary,GLD-1 TGE inh,MEX-5 binding,IMP-1 inh-2,VIM-2 FRET ctr,TEM-1 inh,VIM-2 confirm 2
CCCN(CCC)CCCNC(=O)c1cc2c(-c3ccc(OC)c(OC)c3)nn(C)c2s1,12*,-4,/,2,-5,2,-4,-4,-6,24*
CN(Cc1ccc(Cl)s1)C(=O)CNC(=O)CNC(=O)c1ccc(Cl)cc1Cl,/,/,/,-2,1,/,/,/,/,/
CCN(CC)CCNC(=O)c1cc2c(=O)n(C)c3ccccc3c2n1C,20*,-4,-19,5,6,1,-3,2,-5,31*
O=C(O)c1ccccc1NS(=O)(=O)c1cccc(C(F)(F)F)c1,1,-4,7,6,2,0,/,/,/,/
Cc1ccc(S(=O)(=O)NC2CC(C)(C)N(O)C(C)(C)C2)cc1,/,/,/,3,0,/,/,/,/,/
Cc1cc(-c2ccccc2)nc2cc(C(=O)NCCCn3ccnc3)nn12,17*,-1,-9,5,5,4,-2,-9,-5,28*
Cn1c(=O)c2nc3ccccc3nc2n(C)c1=O,6,-3,1,7,10,-5,/,/,/,/
CCN1CCN(Cc2cc(=O)oc3cc4c(cc23)CCC4)CC1,13*,-4,-1,3,-6,1,-3,-5,-3,31*
Cc1nnc2c3ccccc3c(-c3ccccc3)nn12,24*,0,/,6,-2,-4,-1,1,1.9*,43*
Cn1c2ccccc2c2nnc(SCC(=O)Nc3cccc(O)c3)nc21,20*,-2,/,11,9,2,-2,3,-8,27*
COc1cc(-c2nn3c(-c4ccccc4)nnc3s2)cc(OC)c1OC,18*,-3,-15,4,9,-3,-2,38*,-5,37*
CC(C)Oc1ccc(Cn2c(-c3ccco3)n[nH]c2=S)cc1,16*,-6,-4,-30,2,-3,-3,45*,-10,27*
Cc1cccc(-n2c(-c3ccncc3)n[nH]c2=S)c1,3,0,-8,-16,5,0,/,/,/,/
COc1ccc(OCC(O)CN2CCC(CN3C(=O)c4cccc5cccc(c45)C3=O)CC2)cc1 (stereo not drawn),/,/,/,3,-4,-3,/,/,/,/
Cc1ccc(-c2nn3cnnc3c3ccccc23)cc1,17*,-1,-10,4,-3,-2,-3,2,-5,27*
CNC(=S)Nc1cccc(-c2cnc3ccccc3n2)c1,14*,-5,/,-1,0,-3,-2,-22,-9,9.1*
COc1ccc(C(=O)COC(=O)C2COc3ccccc3O2)cc1F (stereo not drawn),/,/,/,/,4,/,/,/,/,/
Cc1nn(Cc2ccccc2)c(Cl)c1/C=C/C(=O)OC(C)C(=O)N1CCCC1 (stereo not drawn),-4,-4,4,7,-6,1,/,/,/,/
COc1ccc(C2(C)NC(=O)N(CC(=O)c3cc(C)n(C4CC4)c3C)C2=O)cc1OC (stereo not drawn),/,/,/,1,-3,/,/,/,/,/
COc1ccc(-c2ccc3nnc(SCC(N)=O)n3n2)cc1,0,-3,-4,4,-7,-1,/,/,/,/
O=C1c2cccc3cccc(c23)C(=O)N1CC1CCN(CC(O)COCc2ccc3c(c2)OCO3)CC1 (stereo not drawn),16*,-1,-17,6,-1,-2,-3,-5,-6,24*
CC(C)NC(=O)Nc1ccc2c(c1)C(=O)N([C@H](C)CO)C[C@@H](C)[C@@H](CN(C)C(=O)NC1CCCCC1)O2,/,/,/,/,2,/,/,/,/,/
COC(=O)c1c(NC(=O)c2ccc(S(=O)(=O)N3CCOCC3)cc2)sc2c1CCN(C)C2,78*,-1,-10,5,-1,/,-2,-1,-7,85*
Cc1ccc(-c2nn3c(C)nnc3c3ccccc23)cc1S(=O)(=O)NC(C)(C)CO,22*,-1,-23,2,11,-2,-5,2,-6,37*
COc1ccccc1-n1c(-c2ccco2)n[nH]c1=S,22*,-1,/,-2,-7,3,-3,44*,-8,28*
SMILES,VIM-2 inhibitor,IMP-1 inh-1,EBV gp42 block,Bcl-xL primary,GLD-1 TGE inh,MEX-5 binding,IMP-1 inh-2,VIM-2 FRET ctr,TEM-1 inh,VIM-2 confirm 2
CC(=O)c1c(Cl)nc2cccc3c2c1-c1ccccc1C3=O,20*,-2,/,54*,27,-8,-1,0,0,31*
Brc1ccc(-c2ccc(CNCc3ccccn3)o2)cc1,39*,0,/,5,5,-1,-4,-15,-6,50*
CCCCCCCn1c(=N)n(CC(=O)c2ccco2)c2ccccc21,18*,-3,5,6,-6,1,-3,-1,-6,3
Cc1ccc(NC(=O)COC(=O)C2COc3ccccc3O2)cc1 (stereo not drawn),/,/,/,5,-3,/,/,/,/,/
Cc1c(OCC(=O)NCc2ccccn2)ccc2c(-c3ccccc3)cc(=O)oc12,-3,-2,/,5,-12,0,/,/,/,/
Cc1cccc(-c2cc3nc(C)c(C)c(NCCCn4ccnc4)n3n2)c1,35*,-1,-1,7,4,-3,-3,-27,-7,49*
O=C(c1ccc(Cl)cc1)[C@@H]1[C@@H]2C(=O)N(c3ccccc3)C(=O)[C@@H]2C2c3ccccc3C=NN21 (stereo partly drawn),-2,-1,-26,20,8,1,/,/,/,/
Cc1cccc(C(=O)NC(=S)Nc2ccc(S(=O)(=O)N3CCN(C)CC3)cc2)c1,38*,-3,5,9,-6,2,-2,3,-9,69*
CC1CCCCN1CCCNC(=O)c1ccc(NC(=O)C2=CSCCO2)cc1 (stereo not drawn),-1,-2,/,6,-3,-2,/,/,/,/
COc1ccc(N2CCN(C(=O)COC(=O)COc3ccc(C#N)cc3)CC2)cc1,/,/,/,-5,4,0,/,/,/,/
Cc1c(Br)cc(C(=O)OC2CCN(C)CC2)c(C)c1C,13*,0,-21,2,3,1,-1,2,-5,17*
N#Cc1ccccc1COC(=O)CCCC1=NS(=O)(=O)c2ccccc2N1,-2,-5,/,-3,3,0,/,/,/,/
CCc1nn(CC(=O)NCCc2ccc(OC)cc2OC)c(=O)c2cc3occc3n12,-3,-3,/,5,-2,0,/,/,/,/
COc1ccc(C(=N/O)/C(=N/O)c2ccc(OC)cc2)cc1,-4,2,2,1,0,-3,/,/,/,/
Cc1ccc(C(=O)N(CC(C)C)c2c(N)n(Cc3ccccc3)c(=O)[nH]c2=O)o1,/,/,/,-1,9,-5,/,/,/,/
